Experimental data published in ChEMBL document CHEMBL1240504, “Synthesis of substituted thieno[2,3-d]pyrimidine-2,4-dithiones and their S-glycoside analogues as potential antiviral and antibacterial agents” (Eur J Med Chem, 2010).
Converted amounts (≈) assume the structure as drawn.

Tests used:
Human alphaherpesvirus 1 [1] = test: Antiviral activity against HSV1 infected in african green monkey Vero cells after 6 hrs by plaque reduction assay; type: functional; set-up: scale not given: the % may be the effect or the level left
How it was run: (§1)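 Modified plaque reduction in 96-well trays with no thickening overlay. Compounds dissolved in DMSO and diluted into medium, then serially diluted and added in triplicate to confluent Vero monolayers. Titred HSV-1 added in medium with 10% calf serum. Incubated 6 h at 37 °C, 5% CO2. Cells fixed with 3.7% formaldehyde and examined visually. The end-point concentration was taken from the dilution series.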

Human alphaherpesvirus 1 [2] = test: Antiviral activity against HSV1 infected in african green monkey Vero cells assessed as minimum antiviral concentration after 6 hrs; type: functional; how it was run: as §1
Vero = test: Cytotoxicity against african green monkey Vero cells assessed as loss of monolayer present around the plaques; type: cell-based; settings: Chlorocebus sabaeus
How it was run: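 Vero monolayers in serial-dilution trays with HSV-1, run in triplicate, 6 h at 37 °C, 5% CO2. Cells fixed with 3.7% formaldehyde and examined visually. IC50 is the concentration giving about 50% loss of the monolayer around HSV-1 plaques.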

[3] = test system: Human immunodeficiency virus 1; test: Antiviral activity against HIV1 infected in human CEM cells assessed as protection against virus-induced cytopathic effect after 6 days by XTT assay; type: functional, organism-based; settings: Human immunodeficiency virus 1, CCRF-CEM, 144 h
How it was run: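 CEM T4 lymphocytes received serially diluted compounds (DMSO stock diluted 1:100 in medium, 1:200 final dilution), then HIV-1. Incubated 6 days at 37 °C, 5% CO2. Formazan read spectrophotometrically after XTT, with microscopic check for viable cells. EC50 is the concentration giving 50% protection against the HIV cytopathic effect. AZT-treated wells served as positive control.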

CCRF-CEM = test: Cytotoxicity against […] human CEM cells after 6 days by XTT assay; type: cell-based; settings: 144 h
How it was run: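 Uninfected CEM cultures given serial compound dilutions (DMSO, 1:200 final dilution). Incubated 6 days at 37 °C, 5% CO2, then read by XTT formazan. IC50 is the molar concentration causing 50% inhibition of cell growth.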

[4] = Therapeutic index, ratio of IC50 for human CEM cells to EC50 for HIV1; type: cell-based, CCRF-CEM; settings: read-out: Ratio IC50/EC50
How it was run: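 CEM T4 lymphocytes, with or without HIV-1, were incubated with serially diluted compounds (DMSO solution diluted 1:100 in medium; 1:200 final dilution after cells and virus were added) at 37 °C in 5% CO2 for 6 days. Controls were untreated and AZT-treated. Read-out was XTT formazan, measured spectrophotometrically plus microscopy. EC50 is 50% protection from cytopathic effect; IC50 is 50% growth inhibition in uninfected cultures.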

Escherichia coli [5] = test: Antibacterial activity against Escherichia coli MTCC 41 after 12 to 16 hrs by turbidity assay; type: functional
How it was run: (§2)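 Broth dilution MIC in LB broth. Tubes inoculated, incubated 12–16 h and scored by eye for turbidity (growth) versus clear (no growth).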

Escherichia coli [6] = test: Antibacterial activity against Escherichia coli MTCC 41 at 128 mg/ml after 16 hrs by disk diffusion test; type: functional; set-up: dose or concentration left out as unconfirmed; settings: MTCC 41, 16 h, read-out: IZ
Escherichia coli [7] = test: Antibacterial activity against Escherichia coli MTCC 41 at 64 mg/ml after 16 hrs by disk diffusion test; type: functional; set-up: dose or concentration left out as unconfirmed; settings: MTCC 41, 16 h, read-out: IZ
Staphylococcus aureus [8] = test: Antibacterial activity against Staphylococcus aureus MTCC 1144 after 12 to 16 hrs by turbidity assay; type: functional; how it was run: as §2
Staphylococcus aureus [9] = test: Antibacterial activity against Staphylococcus aureus MTCC 1144 at 128 mg/ml after 16 hrs by disk diffusion test; type: functional; set-up: dose or concentration left out as unconfirmed; settings: MTCC 1144, 16 h, read-out: IZ
Staphylococcus aureus [10] = test: Antibacterial activity against Staphylococcus aureus MTCC 1144 at 64 mg/ml after 16 hrs by disk diffusion test; type: functional; settings: MTCC 1144, 16 h, read-out: IZ
How it was run: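 Disk diffusion (zone of inhibition). Bacterial isolate spread evenly over an agar plate. A filter disk carrying a known amount of compound was placed on the surface and the compound left to diffuse. The inhibition zone in the lawn was read after 16 h incubation.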

Pseudomonas putida [11] = test: Antibacterial activity against ampicillin-resistant Pseudomonas putida MTCC 1072 after 12 to 16 hrs by turbidity assay; type: functional; how it was run: as §2
Pseudomonas putida [12] = test: Antibacterial activity against ampicillin-resistant Pseudomonas putida MTCC 1072 at 128 mg/ml after 16 hrs by disk diffusion test; type: functional; set-up: dose or concentration left out as unconfirmed; settings: MTCC 1072, 16 h, read-out: IZ
Pseudomonas putida [13] = test: Antibacterial activity against ampicillin-resistant Pseudomonas putida MTCC 1072 at 64 mg/ml after 16 hrs by disk diffusion test; type: functional; set-up: dose or concentration left out as unconfirmed; settings: MTCC 1072, 16 h, read-out: IZ

SMILES	Activity (Human alphaherpesvirus 1 [1]) [%]	MAC (Human alphaherpesvirus 1 [2]) [µM]	IC50 (Vero) [µM]	EC50 [3] [µM]	IC50 (CCRF-CEM) [µM]	selectivity ratio [4]	MIC (Escherichia coli [5]) [µg/mL]	zone of inhibition (Escherichia coli [6]) [mm]	zone of inhibition (Escherichia coli [7]) [mm]	MIC (Staphylococcus aureus [8]) [µg/mL]	zone of inhibition (Staphylococcus aureus [9]) [mm]	zone of inhibition at 64000 µg/mL (Staphylococcus aureus [10]) [mm]	MIC (Pseudomonas putida [11]) [µg/mL]	zone of inhibition (Pseudomonas putida [12]) [mm]	zone of inhibition (Pseudomonas putida [13]) [mm]
OC[C@H]1O[C@@H](Sc2nc3sc4c(c3c(=S)[nH]2)CCCCC4)[C@@H](O)[C@@H]1O	24	0.21	> 1.46	> 100	> 100	> 1	128 (≈ 320 µM)	> 3	> 2	128 (≈ 320 µM)	> 3	> 2	128 (≈ 320 µM)	> 3	> 2
OC[C@H]1O[C@@H](Sc2nc3sc4c(c3c(=S)[nH]2)CCCC4)[C@@H](O)[C@@H]1O	30	0.29	> 1.7	> 100	> 100	> 1	128 (≈ 331 µM)	> 3	> 2	> 128	> 2	> 2	64 (≈ 166 µM)	> 3	> 3
